Experimental data gathered from unrelated publications.
Compare with care: the assays were run in different laboratories.
EGFR: Epidermal growth factor receptor (EGFR, Homo sapiens, UniProt P00533)
DRD2: D(2) dopamine receptor (DRD2, Homo sapiens, UniProt P14416)
MTOR: Serine/threonine-protein kinase mTOR (MTOR, Homo sapiens, UniProt P42345)

`CSCC[C@H](NC(=O)[C@H](CC(C)C)NC(=O)[C@H](Cc1cnc[nH]1)NC(=O)CNC(=O)[C@@H](NC(=O)[C@H](C)NC(=O)[C@H](Cc1c[nH]c2ccccc12)NC(=O)[C@H](CCC(N)=O)NC(=O)[C@H](CC(N)=O)NC(=O)CNC(=O)[C@H](CC(C)C)NC(=O)[C@H](CCCN=C(N)N)NC(=O)[C@H](CCC(N)=O)NC(=O)[C@@H]1CCC(=O)N1)C(C)C)C(N)=O` has an EC50 of > 10000 nM (Bombesin receptor subtype-3 (Brs3, Rattus norvegicus, UniProt Q8K418); calcium signal, agonist, fluorescence).
For `CC[C@H](C)[C@H](NC(=O)[C@@H](N)CCCNC(=N)N)C(=O)N[C@H](C(=O)N1CCC[C@H]1C(=O)N[C@@H](C)C(N)=O)C(C)C`, the Kd was 800 nM (Sequestosome-1 (SQSTM1, Homo sapiens, UniProt Q13501); binding, MST; pH 7).
`CC(C)[C@@H]1NC(=O)CCNC(=O)CCNC(=O)[C@H](Cc2ccc(O)cc2)NC(=O)[C@H](Cc2ccc(O)cc2)NC(=O)[C@H](Cc2ccccc2)NC(=O)[C@@H](Cc2ccc(O)cc2)NC(=O)CSC[C@@H](C(=O)NCC(N)=O)NC(=O)CCNC(=O)[C@H](CCCNC(=N)N)NC(=O)[C@H](CCCNC(=N)N)NC(=O)[C@H](Cc2ccc(O)cc2)NC(=O)[C@H](C(C)C)NC(=O)[C@H](C(C)C)NC(=O)[C@H](CC(N)=O)NC1=O` has a Kd of 1690 nM (EGFR; binding, SPR).
`COCCCN1CCN(c2ccccc2OC)CC1` has a Ki of 180 nM (DRD2; ligand displacement, radioligand).
With `CC(C)C[C@H](NC(=O)[C@H](Cc1ccccc1)NC(=O)[C@H](Cc1ccc(O)cc1)NC(=O)CNC(=O)[C@H](CCCCN)NC(=O)[C@H](CO)NC(=O)[C@H](CCC(N)=O)NC(=O)CNC(=O)[C@@H](NC(=O)[C@H](CO)NC(=O)[C@@H]1CCCN1C(=O)[C@H](CO)NC(=O)[C@H](CCC(N)=O)NC(=O)[C@H](Cc1ccc(O)cc1)NC(=O)[C@H](CCC(=O)O)NC(=O)[C@H](C)NC(=O)[C@H](CCCCN)NC(=O)[C@@H](N)Cc1ccccc1)C(C)C)C(=O)N[C@@H](Cc1ccccc1)C(=O)N[C@@H](CCCNC(=N)N)C(=O)N1CCC[C@H]1C(=O)N[C@@H](CCCNC(=N)N)C(=O)N[C@@H](CC(N)=O)C(N)=O` the EC50 was 0.794 nM (Neuromedin-U receptor 2 (Mus musculus, UniProt Q8BZ39); inositol phosphate, agonist).
`Cc1cc(O)cc(C)c1C[C@H](N)C(=O)N[C@H](C)C(=O)NCC(=O)N[C@@H](Cc1ccc(Cl)cc1)C(=O)N(C)CCC[C@@]1(c2ccc(F)cc2)OCc2cc(C#N)ccc21` gave a Ki of 2200 nM (DRD2; ligand displacement, radioligand).
The Kd of `O=c1c(O)c(-c2ccc(O)c(O)c2)oc2cc(O)ccc12` is reported as 11000 nM (MTOR; cell-free assay, competition with immobilised ligand).
`C=C1C[C@H]2C[C@@H](c3ccc(Br)cc3)OCC[C@@H](O)CC(=O)O[C@@H]([C@@H](C)O)C[C@@H]3C/C(=C\C(=O)OC)[C@H](OC(=O)CCCCCCC)[C@@](O)(O3)C(C)(C)/C=C/[C@@H](C1)O2` gave a Ki of 2.2 nM (Protein kinase C delta type (PRKCD, Homo sapiens, UniProt Q05655); ligand displacement, radioligand).
The Kd of `Nc1ncc(-c2nc(N3CCOCC3)nc(N3CCOCC3)n2)c(C(F)F)n1` is reported as 21.5 nM (MTOR; binding, competition with immobilised ligand).
The Ki of `CCCC[C@@H](NC(=O)[C@@H](N)Cc1c(C)cc(O)cc1C)C(=O)NCC(=O)N[C@@H](Cc1ccc(F)cc1)C(=O)N(C)CCC[C@@]1(c2ccc(F)cc2)OCc2cc(C#N)ccc21` is reported as 2700 nM (DRD2; ligand displacement, radioligand).
`CC(C)[C@@H]1NC(=O)[C@H](CCCNC(=N)N)NC(=O)[C@H](Cc2ccc(O)cc2)NC(=O)[C@H](C(C)C)NC(=O)[C@H](C(C)C)NC(=O)[C@H](CCCNC(=N)N)NC(=O)[C@H](CC(=O)O)NC(=O)[C@H](CC(=O)O)NC(=O)CCNC(=O)[C@H](Cc2ccc(O)cc2)NC(=O)[C@H](Cc2ccc(O)cc2)NC(=O)[C@H](Cc2ccccc2)NC(=O)[C@@H](Cc2ccc(O)cc2)NC(=O)CSC[C@@H](C(=O)NCC(N)=O)NC(=O)CCNC1=O` has a Kd of 632 nM (EGFR; binding, SPR).
The Ki of `OC(c1ccc(F)cc1)C(F)(F)CCN1CCC(O)(c2ccc(Cl)cc2)CC1` (racemic) is reported as 1960 nM (DRD2; cell-free assay, radioligand).
With `CC/C=C\C/C=C\C/C=C\CCCCCCCC(=O)O` the Ki was 620 nM (Liver carboxylesterase (Sus scrofa, UniProt Q29550); enzyme activity, inhibitor, HPLC).
